Molecules are shown by their SMILES. Some results are limits rather than exact numbers.

Data on four compounds can be found in ChEMBL document CHEMBL2029214, “Radiosynthesis and evaluation of an (18)F-labeled positron emission tomography (PET) radioligand for brain histamine subtype-3 receptors based on a nonimidazole 2-aminoethylbenzofuran chemotype” (J Med Chem, 2012).

Assay [1] deals with Alpha-1D adrenergic receptor (Homo sapiens, UniProt P25100). The assay can be described thus: Binding affinity to human recombinant alpha1D adrenergic receptor.
Assay [2] concerns the target 5-hydroxytryptamine receptor 1A (Homo sapiens, UniProt P08908). The assay can be described thus: Binding affinity to human recombinant 5HT1A receptor.
In a further assay the target is D(2) dopamine receptor (Homo sapiens, UniProt P14416). The assay can be described thus: Binding affinity to human recombinant Dopamine D2 receptor.
D(2) dopamine receptor, sequence (P14416 whole entry): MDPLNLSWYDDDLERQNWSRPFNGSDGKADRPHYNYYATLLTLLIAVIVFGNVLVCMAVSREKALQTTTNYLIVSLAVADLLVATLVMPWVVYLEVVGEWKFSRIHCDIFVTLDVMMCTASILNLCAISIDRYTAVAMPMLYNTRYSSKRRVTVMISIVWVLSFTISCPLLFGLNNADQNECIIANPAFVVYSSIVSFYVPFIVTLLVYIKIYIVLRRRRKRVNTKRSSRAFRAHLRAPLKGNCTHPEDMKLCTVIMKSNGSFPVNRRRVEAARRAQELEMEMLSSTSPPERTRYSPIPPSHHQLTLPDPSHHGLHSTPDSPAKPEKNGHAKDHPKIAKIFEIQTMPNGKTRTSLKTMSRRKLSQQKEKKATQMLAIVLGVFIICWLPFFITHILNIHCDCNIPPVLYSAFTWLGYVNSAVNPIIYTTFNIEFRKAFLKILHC
In another assay the target is Histamine H3 receptor (Homo sapiens, UniProt Q9Y5N1). The assay can be described thus: Binding affinity to human recombinant H3 receptor expressed in HEK293T cells. Format: cell-based, HEK-293T.
The target in a further assay is D(1A) dopamine receptor (Homo sapiens, UniProt P21728). Briefly: Binding affinity to human recombinant Dopamine D1 receptor.
Assay [3] has as its target Sigma non-opioid intracellular receptor 1 (Homo sapiens, UniProt Q99720). The assay can be described thus: Binding affinity to human recombinant sigma1 receptor.
Assay [4] deals with 5-hydroxytryptamine receptor 1B (Homo sapiens, UniProt P28222). The assay can be described thus: Binding affinity to human recombinant 5HT1B receptor.
In assay [5] the target is Sodium-dependent dopamine transporter (Homo sapiens, UniProt Q01959). The assay can be described thus: Binding affinity to human recombinant DAT.
Sodium-dependent dopamine transporter, sequence (Q01959 whole entry): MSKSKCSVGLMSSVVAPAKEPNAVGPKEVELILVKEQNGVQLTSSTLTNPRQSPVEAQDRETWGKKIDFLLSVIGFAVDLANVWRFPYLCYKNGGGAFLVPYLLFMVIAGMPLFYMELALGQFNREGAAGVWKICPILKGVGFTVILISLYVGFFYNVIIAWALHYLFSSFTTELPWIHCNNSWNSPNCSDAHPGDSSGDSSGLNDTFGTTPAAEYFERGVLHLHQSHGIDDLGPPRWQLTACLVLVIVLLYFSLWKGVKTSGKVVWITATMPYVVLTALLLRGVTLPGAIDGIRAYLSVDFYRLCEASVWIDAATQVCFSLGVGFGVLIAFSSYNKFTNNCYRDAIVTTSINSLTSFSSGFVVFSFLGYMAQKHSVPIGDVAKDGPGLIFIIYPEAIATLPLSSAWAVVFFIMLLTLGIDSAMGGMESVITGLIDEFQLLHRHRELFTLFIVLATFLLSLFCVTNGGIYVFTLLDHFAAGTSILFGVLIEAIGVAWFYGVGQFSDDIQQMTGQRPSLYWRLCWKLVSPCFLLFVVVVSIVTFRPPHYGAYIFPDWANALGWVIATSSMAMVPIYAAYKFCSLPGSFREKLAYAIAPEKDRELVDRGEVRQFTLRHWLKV
For assay [6], the target named is Alpha-2A adrenergic receptor (Homo sapiens, UniProt P08913). The assay can be described thus: Binding affinity to human recombinant alpha2A adrenergic receptor.
Assay [7] concerns the target Beta-3 adrenergic receptor (Homo sapiens, UniProt P13945). Briefly: Binding affinity to human recombinant beta3 adrenergic receptor.
For assay [8], the target named is Muscarinic acetylcholine receptor M3 (Homo sapiens, UniProt P20309). The assay can be described thus: Binding affinity to human recombinant M3 receptor.
For assay [9], the target named is Muscarinic acetylcholine receptor M5 (Homo sapiens, UniProt P08912). The assay can be described thus: Binding affinity to human recombinant M5 receptor. Summed up:
(§1)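 Ki values were taken from in vitro competitive binding assays against each human recombinant receptor.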

The target of assay [10] is Beta-2 adrenergic receptor (Homo sapiens, UniProt P07550). The assay can be described thus: Binding affinity to human recombinant beta2 adrenergic receptor.
Beta-2 adrenergic receptor, sequence (P07550 whole entry): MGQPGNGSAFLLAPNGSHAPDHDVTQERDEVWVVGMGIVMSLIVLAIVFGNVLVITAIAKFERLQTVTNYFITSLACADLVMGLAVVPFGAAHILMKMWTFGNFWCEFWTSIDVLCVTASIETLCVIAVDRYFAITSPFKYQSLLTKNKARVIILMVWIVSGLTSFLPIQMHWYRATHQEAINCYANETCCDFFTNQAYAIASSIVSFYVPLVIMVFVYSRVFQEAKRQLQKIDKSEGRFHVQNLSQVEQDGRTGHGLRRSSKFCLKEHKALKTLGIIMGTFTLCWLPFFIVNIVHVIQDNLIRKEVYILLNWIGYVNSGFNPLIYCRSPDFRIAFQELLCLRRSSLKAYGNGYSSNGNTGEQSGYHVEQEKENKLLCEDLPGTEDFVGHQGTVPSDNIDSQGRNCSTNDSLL
In assay [11] the target is Muscarinic acetylcholine receptor M2 (Homo sapiens, UniProt P08172). Briefly: Binding affinity to human recombinant M2 receptor.
Muscarinic acetylcholine receptor M2, sequence (P08172 whole entry): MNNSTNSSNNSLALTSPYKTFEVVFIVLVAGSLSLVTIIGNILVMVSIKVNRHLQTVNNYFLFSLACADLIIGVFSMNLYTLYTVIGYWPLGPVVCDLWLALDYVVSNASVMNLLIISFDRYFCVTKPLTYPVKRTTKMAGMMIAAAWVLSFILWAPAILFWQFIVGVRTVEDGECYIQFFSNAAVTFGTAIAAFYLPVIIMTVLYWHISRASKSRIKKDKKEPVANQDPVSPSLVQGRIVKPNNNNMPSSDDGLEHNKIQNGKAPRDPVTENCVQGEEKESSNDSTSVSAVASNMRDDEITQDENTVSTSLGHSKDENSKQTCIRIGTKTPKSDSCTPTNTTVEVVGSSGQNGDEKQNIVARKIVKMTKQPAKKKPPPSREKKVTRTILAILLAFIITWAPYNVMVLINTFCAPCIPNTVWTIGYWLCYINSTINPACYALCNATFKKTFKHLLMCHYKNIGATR
The target of assay [12] is Beta-1 adrenergic receptor (Homo sapiens, UniProt P08588). The assay can be described thus: Binding affinity to human recombinant beta1 adrenergic receptor.
Assay [13] addresses Alpha-1A adrenergic receptor (Homo sapiens, UniProt P35348). The assay can be described thus: Binding affinity to human recombinant alpha1A adrenergic receptor.
For another assay, the target named is D(4) dopamine receptor (Homo sapiens, UniProt P21917). Briefly: Binding affinity to human recombinant Dopamine D4 receptor.
Assay [14] addresses Muscarinic acetylcholine receptor M4 (Homo sapiens, UniProt P08173). The assay can be described thus: Binding affinity to human recombinant M4 receptor.
Assay [15] concerns the target Sodium-dependent serotonin transporter (Homo sapiens, UniProt P31645). Briefly: Binding affinity to human recombinant SERT.
For assay [16], the target named is Sodium-dependent noradrenaline transporter (Homo sapiens, UniProt P23975). The assay can be described thus: Binding affinity to human recombinant NET.
The target of assay [17] is 5-hydroxytryptamine receptor 1D (Homo sapiens, UniProt P28221). Briefly: Binding affinity to human recombinant 5HT1D receptor. In a few lines: as §1
The next assay has as its target D(3) dopamine receptor (Homo sapiens, UniProt P35462). Briefly: Binding affinity to human recombinant Dopamine D3 receptor.
In the next assay the target is Histamine H1 receptor (Homo sapiens, UniProt P35367). Briefly: Binding affinity to human recombinant H1 receptor.
Histamine H1 receptor, sequence (P35367 whole entry): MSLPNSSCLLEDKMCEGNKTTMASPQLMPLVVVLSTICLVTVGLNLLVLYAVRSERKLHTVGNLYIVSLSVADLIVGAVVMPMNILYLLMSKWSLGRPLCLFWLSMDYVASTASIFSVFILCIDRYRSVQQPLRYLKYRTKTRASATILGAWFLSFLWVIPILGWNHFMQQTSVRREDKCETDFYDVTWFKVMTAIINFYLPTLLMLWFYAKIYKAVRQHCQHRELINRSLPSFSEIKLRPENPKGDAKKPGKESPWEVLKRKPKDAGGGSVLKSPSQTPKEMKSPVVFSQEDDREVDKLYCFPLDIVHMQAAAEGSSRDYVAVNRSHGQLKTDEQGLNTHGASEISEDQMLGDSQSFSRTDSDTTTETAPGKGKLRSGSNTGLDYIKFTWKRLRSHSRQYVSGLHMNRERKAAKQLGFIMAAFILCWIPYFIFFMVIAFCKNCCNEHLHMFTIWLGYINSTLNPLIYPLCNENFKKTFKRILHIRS
Assay [18] deals with 5-hydroxytryptamine receptor 3A (Homo sapiens, UniProt P46098). The assay can be described thus: Binding affinity to human recombinant 5HT3 receptor.
For assay [19], the target named is 5-hydroxytryptamine receptor 2A (Homo sapiens, UniProt P28223). The assay can be described thus: Binding affinity to human recombinant 5HT2A receptor. Summed up: as §1
Assay [20] addresses Alpha-2C adrenergic receptor (Homo sapiens, UniProt P18825). The assay can be described thus: Binding affinity to human recombinant alpha2C adrenergic receptor.
Assay [21] addresses Alpha-1B adrenergic receptor (Homo sapiens, UniProt P35368). The assay can be described thus: Binding affinity to human recombinant alpha1B adrenergic receptor.
For the next assay, the target named is D(1B) dopamine receptor (Homo sapiens, UniProt P21918). The assay can be described thus: Binding affinity to human recombinant Dopamine D5 receptor.
Assay [22] concerns the target 5-hydroxytryptamine receptor 6 (Homo sapiens, UniProt P50406). The assay can be described thus: Binding affinity to human recombinant 5HT6 receptor.
Assay [23] has as its target 5-hydroxytryptamine receptor 2B (Homo sapiens, UniProt P41595). Briefly: Binding affinity to human recombinant 5HT2B receptor.
Assay [24] addresses 5-hydroxytryptamine receptor 2C (Homo sapiens, UniProt P28335). Briefly: Binding affinity to human recombinant 5HT2C receptor.
Assay [25] deals with 5-hydroxytryptamine receptor 1E (Homo sapiens, UniProt P28566). The assay can be described thus: Binding affinity to human recombinant 5HT1E receptor.
5-hydroxytryptamine receptor 1E, sequence (P28566 whole entry): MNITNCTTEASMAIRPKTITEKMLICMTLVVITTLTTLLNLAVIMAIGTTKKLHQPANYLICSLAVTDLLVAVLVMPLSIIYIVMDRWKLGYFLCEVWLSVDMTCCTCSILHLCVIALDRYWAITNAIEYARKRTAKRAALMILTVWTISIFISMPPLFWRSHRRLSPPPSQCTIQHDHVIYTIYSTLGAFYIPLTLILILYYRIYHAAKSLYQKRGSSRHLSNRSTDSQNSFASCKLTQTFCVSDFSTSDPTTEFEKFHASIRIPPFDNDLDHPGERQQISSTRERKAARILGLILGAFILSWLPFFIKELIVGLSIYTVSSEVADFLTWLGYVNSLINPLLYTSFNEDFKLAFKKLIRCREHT
In assay [26] the target is Muscarinic acetylcholine receptor M1 (Homo sapiens, UniProt P11229). The assay can be described thus: Binding affinity to human recombinant M1 receptor.
Muscarinic acetylcholine receptor M1, sequence (P11229 whole entry): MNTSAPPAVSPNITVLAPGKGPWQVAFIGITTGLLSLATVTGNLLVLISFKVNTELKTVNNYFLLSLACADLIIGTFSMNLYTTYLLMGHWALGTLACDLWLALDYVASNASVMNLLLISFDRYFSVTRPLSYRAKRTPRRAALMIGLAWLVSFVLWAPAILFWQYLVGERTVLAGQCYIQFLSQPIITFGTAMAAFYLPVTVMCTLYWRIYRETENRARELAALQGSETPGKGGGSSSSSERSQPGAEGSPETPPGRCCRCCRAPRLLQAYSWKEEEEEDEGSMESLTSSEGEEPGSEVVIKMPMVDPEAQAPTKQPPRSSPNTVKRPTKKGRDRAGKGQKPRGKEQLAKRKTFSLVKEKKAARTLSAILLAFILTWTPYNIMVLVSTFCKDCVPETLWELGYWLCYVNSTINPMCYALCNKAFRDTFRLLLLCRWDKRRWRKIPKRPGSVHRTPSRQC
A further assay addresses Histamine H4 receptor (Homo sapiens, UniProt Q9H3N8). Briefly: Binding affinity to human recombinant H4 receptor.
Another assay concerns the target Histamine H2 receptor (Homo sapiens, UniProt P25021). Briefly: Binding affinity to human recombinant H2 receptor.
For assay [27], the target named is 5-hydroxytryptamine receptor 7 (Homo sapiens, UniProt P34969). The assay can be described thus: Binding affinity to human recombinant 5HT7 receptor.
Assay [28] has as its target Alpha-2B adrenergic receptor (Homo sapiens, UniProt P18089). The assay can be described thus: Binding affinity to human recombinant alpha2B adrenergic receptor.
Assay [29] deals with Histamine receptor H3 (Macaca mulatta) (UniProt Q865E1). Briefly: Induction of histamine H3 receptor-mediated drug uptake in rhesus monkey brain by PET imaging. In a few lines:
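Male rhesus monkeys (7.3 ± 0.8 kg; n = 4 baseline), ketamine 10 mg/kg i.m. then 1.5% isoflurane in O2. […] [18F]ligand given i.v. Focus 220 microPET, 180 min (one scan 120 min), 45 frames 30 s–5 min, scatter/attenuation corrected, decay-corrected; template-normalized regions; uptake as SUV.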

D(3) dopamine receptor, sequence (P35462 whole entry): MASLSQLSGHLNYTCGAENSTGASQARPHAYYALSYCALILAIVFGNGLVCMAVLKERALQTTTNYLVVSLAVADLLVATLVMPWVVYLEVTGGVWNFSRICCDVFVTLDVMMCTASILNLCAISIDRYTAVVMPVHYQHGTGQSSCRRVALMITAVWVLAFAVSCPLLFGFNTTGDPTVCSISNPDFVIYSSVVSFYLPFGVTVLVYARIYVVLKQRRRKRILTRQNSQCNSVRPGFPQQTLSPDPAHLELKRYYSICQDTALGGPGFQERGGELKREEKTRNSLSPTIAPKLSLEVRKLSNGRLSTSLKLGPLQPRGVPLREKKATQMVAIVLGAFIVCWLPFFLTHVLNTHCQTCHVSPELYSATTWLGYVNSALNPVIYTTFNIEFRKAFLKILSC
Histamine H2 receptor, sequence (P25021 whole entry): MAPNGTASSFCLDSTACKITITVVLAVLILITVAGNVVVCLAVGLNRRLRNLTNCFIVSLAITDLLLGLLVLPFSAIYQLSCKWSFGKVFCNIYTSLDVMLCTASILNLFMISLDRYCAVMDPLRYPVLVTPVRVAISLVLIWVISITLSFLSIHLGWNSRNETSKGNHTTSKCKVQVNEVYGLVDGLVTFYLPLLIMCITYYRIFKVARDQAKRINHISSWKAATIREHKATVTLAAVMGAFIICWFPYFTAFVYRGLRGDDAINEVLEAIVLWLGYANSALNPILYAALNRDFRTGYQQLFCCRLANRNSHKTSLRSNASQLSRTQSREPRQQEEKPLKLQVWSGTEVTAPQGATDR
Alpha-2C adrenergic receptor, sequence (P18825 whole entry): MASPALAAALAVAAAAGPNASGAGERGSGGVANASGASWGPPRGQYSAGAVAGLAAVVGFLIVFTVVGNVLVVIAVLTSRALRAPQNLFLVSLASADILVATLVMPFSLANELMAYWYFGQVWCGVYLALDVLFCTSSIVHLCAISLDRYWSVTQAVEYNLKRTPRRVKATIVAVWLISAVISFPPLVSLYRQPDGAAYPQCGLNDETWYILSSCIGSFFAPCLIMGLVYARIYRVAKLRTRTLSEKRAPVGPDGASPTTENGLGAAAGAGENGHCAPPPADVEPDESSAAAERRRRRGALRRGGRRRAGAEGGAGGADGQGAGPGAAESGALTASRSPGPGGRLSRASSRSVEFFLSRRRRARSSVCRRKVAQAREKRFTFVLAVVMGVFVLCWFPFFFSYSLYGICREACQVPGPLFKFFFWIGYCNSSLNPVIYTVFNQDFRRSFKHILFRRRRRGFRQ
5-hydroxytryptamine receptor 2B, sequence (P41595 whole entry): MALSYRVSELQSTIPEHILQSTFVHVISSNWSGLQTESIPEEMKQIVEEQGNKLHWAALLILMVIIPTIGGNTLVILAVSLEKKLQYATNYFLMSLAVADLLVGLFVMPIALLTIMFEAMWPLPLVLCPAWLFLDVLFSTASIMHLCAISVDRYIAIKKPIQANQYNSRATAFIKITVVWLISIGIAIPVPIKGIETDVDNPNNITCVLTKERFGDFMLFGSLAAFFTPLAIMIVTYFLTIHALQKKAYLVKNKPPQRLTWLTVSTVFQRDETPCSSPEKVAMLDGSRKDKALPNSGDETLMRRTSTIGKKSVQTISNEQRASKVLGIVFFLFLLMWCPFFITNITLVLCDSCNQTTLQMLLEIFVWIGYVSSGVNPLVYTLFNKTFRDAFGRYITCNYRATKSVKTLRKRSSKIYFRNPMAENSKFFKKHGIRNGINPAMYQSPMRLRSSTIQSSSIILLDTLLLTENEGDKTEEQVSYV

With `C[C@@H]1CCCN1CCc1cc2cc(C(=O)c3ccc([N+](=O)[O-])cc3)ccc2o1`, the Ki is greater than 10 µM in [1]; greater than 10 µM in assay [2]; greater than 10 µM on D(2) dopamine receptor; 0.0004 µM at Histamine H3 receptor; greater than 10 µM at D(1A) dopamine receptor; greater than 10 µM in assay [3]. For the same compound, the Ki in [4] was greater than 10 µM; in [5], 0.137 µM; in [6], greater than 10 µM; in assay [7], greater than 10 µM; in assay [8], 0.512 µM; in assay [9] it was 0.336 µM. Also, the Ki in [10] was greater than 10 µM; in assay [11], 0.681 µM; in assay [12], greater than 10 µM; in assay [13] it was greater than 10 µM; on D(4) dopamine receptor, greater than 10 µM; in [14], 0.415 µM. Further, the Ki in assay [15] was greater than 10 µM; in [16], greater than 10 µM; in assay [17], 5.24 µM; on D(3) dopamine receptor, greater than 10 µM; at Histamine H1 receptor, 7.05 µM; in assay [18], greater than 10 µM. Moreover, the Ki in assay [19] was 1.36 µM; in assay [20], greater than 10 µM; in assay [21], greater than 10 µM; on D(1B) dopamine receptor, greater than 10 µM; in assay [22], greater than 10 µM; in assay [23] it was greater than 10 µM. The Ki is greater than 10 µM in [24]; greater than 10 µM in [25]; 0.931 µM in assay [26]; greater than 10 µM at Histamine H4 receptor; 0.923 µM at Histamine H2 receptor; greater than 10 µM in assay [27]. In addition, the Ki in [28] is greater than 10 µM.

`CNC(=O)c1ccc(Oc2ccc3c(c2)CCN(C2CCC2)CC3)nc1` registered an Activity in [29] greater than 90%.

In the case of `COc1ccc2c(c1)C(=O)O[C@]21CC[C@H](C(=O)N(C)CCN2CCCCC2)CC1`, the Activity in assay [29] stood at 83%.

Consider `C[C@@H]1CCCN1CCc1cc2cc(C(=O)c3ccc(F)cc3)ccc2o1`, for which the inhibition constant (Ki) in assay [1] was greater than 10 µM; in assay [2] it was 0.432 µM; on D(2) dopamine receptor, greater than 10 µM; at D(1A) dopamine receptor, greater than 10 µM; in assay [3], greater than 10 µM; in assay [4], greater than 10 µM. Besides, the Ki is greater than 10 µM in assay [5]; greater than 10 µM in assay [6]; greater than 10 µM in [7]; 0.204 µM in assay [8]; 0.437 µM in assay [9]; greater than 10 µM in assay [10]. Also, the inhibition constant (Ki) was 0.462 µM in assay [11]; greater than 10 µM in [12]; greater than 10 µM in assay [13]; greater than 10 µM at D(4) dopamine receptor; 0.351 µM in [14]; greater than 10 µM in [15]. Also, the Ki in [16] was greater than 10 µM; in assay [17] it was 6.38 µM; on D(3) dopamine receptor, greater than 10 µM; at Histamine H1 receptor it was 5.44 µM; in assay [18] it was greater than 10 µM; in assay [19], 2.72 µM. For the same compound, the Ki is greater than 10 µM in [20]; greater than 10 µM in [21]; greater than 10 µM on D(1B) dopamine receptor; greater than 10 µM in assay [22]; 3.15 µM in assay [23]; greater than 10 µM in assay [24]. The Ki was greater than 10 µM in assay [25]; 3.27 µM in assay [26]; greater than 10 µM at Histamine H4 receptor; 1.71 µM on Histamine H2 receptor; greater than 10 µM in assay [27]; greater than 10 µM in assay [28].

A word on the Ki: it is a measure of affinity in units of concentration, obtained from inhibition or displacement.
